High-throughput results deposited in PubChem by several laboratories.
HEK293 NFkB inh = inhibitors of the PMA/ionomycin-induced NF-kB reporter in HEK293 cells; HEK-293 NF-kB luciferase reporter, luminescence; inhibition, % at 3 µM; 62,000 tested, 0.21% active;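 active = inhibition above the mean of all tested compounds plus 3 SD, cut at about 40% in these data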
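Timing: 1 h pretreatment, 16 h stimulation, 37 °C; system: HEK-293 cells with stable firefly luciferase reporter driven by four HIV NF-kB elements; doses: 3 µM once, 0.30% DMSO; measured by: luciferase luminescence; control set: DMSO and 10 µM reference inhibitor; repeats: single test; reagent: PMA plus ionomycin mix as NF-kB-activating stimulus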
Ec RNAP inh = inhibitors of Escherichia coli RNA polymerase; E. coli RNA polymerase, fluorescence transcription assay; inhibition, %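 (tested at 10 µM)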; 62,000 tested, 0.2% active; in the data active = inhibition above about 20%
AP ELISA ortho = alternative pathway complement inhibition, orthogonal assay; Human serum alternative complement pathway, LPS-coated ELISA, C3 deposition; tested in compound mixtures; inhibition, % at 5 µM; 62,000 tested, 0.08% active; AID 1235;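 active = inhibition above 30% in each of the two pooled mixtures holding the compound, so the lower value exceeds 30%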
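Assay system: Human serum alternative complement pathway, C3 deposition on LPS-coated wells | Incubation: 1 h serum-compound exposure at 37 °C | Doses: 5 µM per compound in ten-compound mixtures | Read-out: Percent inhibition | Technique: ELISA with HRP anti-human C3 antibody, TMB substrate, absorbance 450 nm | Replication: Two pool placements per compound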
D1 allo mod = allosteric modulators of human D1 dopamine receptor; B-score at 10 µM; HEK293 D1, CRE-luciferase, dopamine EC30 potentiation; actives deviate in either direction; P21728; AID 641; 58,000 tested, 5.9% active;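 active = luminescence count or its row- and column-corrected plate score outside the 99.7% band of the plate's sample wells, on either side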
hDAT+cocaine = modulates human dopamine transporter uptake under cocaine; Q01959; LLC-PK1 hDAT cells, [14C]-dopamine uptake with cocaine IC80; actives deviate in either direction; B-score at 10 µM; 110,000 tested, 1.3% active;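 active = Z score or B-score, a plate-position-corrected score, falls beyond the plate's 99.7% confidence bounds, in either direction; inactive = both scores lie inside the 99.7% bounds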
Target sequence (Q01959 whole entry, looked up): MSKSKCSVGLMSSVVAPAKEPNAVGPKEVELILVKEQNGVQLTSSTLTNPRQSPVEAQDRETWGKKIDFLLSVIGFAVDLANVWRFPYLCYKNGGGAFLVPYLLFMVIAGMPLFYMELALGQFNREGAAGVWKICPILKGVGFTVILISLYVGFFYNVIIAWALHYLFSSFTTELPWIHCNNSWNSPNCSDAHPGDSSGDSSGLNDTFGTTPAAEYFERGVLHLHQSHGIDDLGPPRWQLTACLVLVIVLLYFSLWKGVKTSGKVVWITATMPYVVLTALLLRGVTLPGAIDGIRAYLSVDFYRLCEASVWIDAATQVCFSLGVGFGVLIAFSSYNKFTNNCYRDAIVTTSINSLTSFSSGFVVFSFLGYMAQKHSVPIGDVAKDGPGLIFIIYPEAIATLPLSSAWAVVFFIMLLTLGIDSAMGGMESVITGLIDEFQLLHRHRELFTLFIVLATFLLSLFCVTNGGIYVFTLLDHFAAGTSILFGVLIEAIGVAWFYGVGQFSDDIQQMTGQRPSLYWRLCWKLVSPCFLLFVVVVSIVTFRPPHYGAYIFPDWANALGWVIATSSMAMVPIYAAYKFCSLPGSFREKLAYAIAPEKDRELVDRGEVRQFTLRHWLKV
D1 mod confirm = confirmation of human D1 dopamine receptor allosteric modulators | shares compounds with D1 allo mod | HEK293 D1 CRE-luciferase, dopamine EC30 potentiation; active compounds read high | luminescence at 10 µM | 2,200 tested, 88% active;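 active = luminescence in either of two replicates above the same-plate mean plus 3 SD of the low-dose dopamine control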
D1 no dopamine = secondary test of D1 modulators: activity without dopamine; 1,900 tested, 0.8% active; HEK293 D1 CRE-luciferase, luminescence, no dopamine; active compounds read high; shares compounds with D1 allo mod; luminescence at 10 µM; in the data active = luminescence above about 3900
Isoprot counter = counter-screen for D1 modulators: isoproterenol response in HEK293 cells; shares compounds with D1 allo mod; HEK293 D1 CRE-luciferase, isoproterenol EC30 counter-screen; calls only at 10 µM; 2,200 tested, 63% active;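 active = luminescence in either replicate above plate mean of wells with a partly effective reference agonist dose plus 3 SD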;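 also: isoproterenol raises cAMP through native beta-adrenoceptor Gs so signal bypasses D1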
Numbers stand for hits; 0 = inactive; - = not tested or not shown; + = active, no number. This excerpt belongs to a sample that is enriched for hits.

SMILES | HEK293 NFkB inh | Ec RNAP inh | AP ELISA ortho | D1 allo mod | hDAT+cocaine | D1 mod confirm | D1 no dopamine | Isoprot counter
COc1ccc2c(c1)c1ncn(Cc3ccco3)c(=O)c1n2C | 0 | 0 | 0 | 7.5 | 0 | 12892 | 0 | +
O=C(C1=C[C@@H](c2ccc(Br)cc2)C[C@@H](OCc2ccc(CO)cc2)O1)N1CCN(Cc2ccc3c(c2)OCO3)CC1 | - | - | - | - | 0 | - | - | -
O=C(CCCc1nc2ccccc2s1)N1CCN(S(=O)(=O)c2cccs2)CC1 | 0 | 0 | 0 | 4.2 | 0 | 8136 | 0 | 0
COc1ccc(-n2nnnc2SCC(=O)Nc2nc3c(s2)CCCC3)cc1 | - | - | - | - | 0 | - | - | -
CCOC(=O)CNc1c(-c2ccccc2)nc2ccc(Cl)cn12 | - | - | - | - | 0 | - | - | -
Cc1c(CCCC(=O)O)sc(N)c1C(=O)c1cccc(C(F)(F)F)c1 | - | - | - | - | 0 | - | - | -
NC(=O)c1cc2ccc(O)cc2oc1=NCc1ccccc1 | 0 | 0 | 0 | - | 0 | - | - | -
O=C1CC(c2ccccc2)Sc2ccccc2N1 (stereo unspecified) | 0 | 0 | 0 | 26 | 0 | 18012 | 0 | +
Cc1c(C(=O)NC2CCCc3ccccc32)oc2ccc(S(=O)(=O)N3CCOCC3)cc12 (stereo unspecified) | 0 | 0 | 0 | 6 | 0 | 7816 | 0 | +
CCC1S/C(=C(\C#N)C(N)=O)N(c2ccc(F)cc2)C1=O (stereo unspecified) | 0 | 0 | 0 | 5 | 0 | 9908 | - | +
CCOC(=O)c1cc(-c2ccc(N)cc2)sc1N | 0 | 0 | 0 | 10 | 0 | 21552 | 0 | +
CC(C)OCCCn1c(-c2ccco2)nc2nc3ccccc3nc21 | 0 | 0 | 0 | 0 | - | - | - | -
Cc1ccc(Cn2c(Cc3ccccc3)nc3ccccc32)cc1 | - | - | - | - | 0 | - | - | -
Nc1nc2c3ccccc3nc(Cc3ccccc3)n2n1 | 0 | 0 | 0 | 15.8 | 0 | 11064 | 0 | +
CCNc1nc(C)nc2c1oc1ccccc12 | 0 | 0 | 0 | 9.3 | 0 | 16376 | - | +
CS(=O)(=O)Nc1ccc(C(=O)N2CCN(c3ccccc3)CC2)cc1 | - | - | - | - | 0 | - | - | -
COc1ccc2nc(SCC(=O)N3CCCCCC3)c(C#N)cc2c1 | 0 | 0 | 0 | 3.5 | 0 | 10688 | 0 | 0
CCCCOc1ccc(C(=O)Nc2cccc(C)n2)cc1 | 0 | 0 | 0 | 0 | - | - | - | -
Cc1nn(-c2ccccc2)c2c1/C(=N/O)CC(C)(C)C2 | 0 | 0 | 0 | 12 | - | 11596 | 0 | +
CN1CCCC(n2nc(Cc3ccc(Cl)cc3)c3ccccc3c2=O)CC1 (stereo unspecified) | - | - | - | - | 0 | - | - | -
N#Cc1cc2c(nc1SCC(=O)Nc1sc3c(c1C#N)CCC3)CCCCC2 | 0 | 0 | 0 | 6 | 0 | 10448 | 0 | +
O=C(COC(=O)c1cccnc1Cl)c1cccc(Cl)c1 | - | - | - | - | 0 | - | - | -
COC(=O)c1ccsc1NC(=O)CN1C(=O)CCC1=O | 0 | 0 | 0 | 0 | 0 | - | - | -
CCn1nc(NC(=O)c2cccnc2)c2cc3ccccc3nc21 | - | 0 | 0 | 6.64 | 0 | 7008 | 0 | +
COc1ccc(C(=O)Nc2ccc3c(c2)nc2n3CCSC2)cc1 | 0 | 0 | 0 | 0 | 0 | - | - | -
SMILES | HEK293 NFkB inh | Ec RNAP inh | AP ELISA ortho | D1 allo mod | hDAT+cocaine | D1 mod confirm | D1 no dopamine | Isoprot counter
Cn1nc(-c2ccccc2F)c2cc(C(=O)Nc3ccc4c(c3)OCCO4)sc21 | - | - | - | - | 0 | - | - | -
CCn1c(=O)c2ccccc2n2c(SCC(=O)NCc3cccs3)nnc12 | 0 | 0 | 0 | 4.69 | 0 | 0 | 0 | 0
CCCc1nc2ccccc2c2nc(N)nn12 | 0 | 0 | 0 | 27.3 | 0 | 19312 | 0 | +
CCS(=O)(=O)CCSc1nc2c(cc1C#N)CCCC2 | 0 | 0 | 0 | 5.5 | 0 | 19348 | 0 | +
CCCS(=O)(=O)c1c(S(=O)(=O)CCC)c2cc(CC)ccn2c1C(=O)OC | 0 | 0 | 0 | 6.5 | 0 | 13540 | 0 | +
COC(=O)CSc1nc(NCC(C)C)nc(N2CCOCC2)n1 | 0 | 0 | 0 | 0 | 0 | - | - | -
O=C(c1ccc2nc3ccccc3c(=O)n2c1)N1CCN(Cc2ccc3c(c2)OCO3)CC1 | - | - | - | - | 0 | - | - | -
N#Cc1c(-c2ccco2)cc(-c2ccc(F)cc2)nc1N | 0 | 0 | 0 | 9.9 | 0 | 16300 | 0 | +
